The results in this text go back to ChEMBL document CHEMBL3526009, “Breast cancer resistance protein (ABCG2) determines distribution of genistein phase II metabolites: reevaluation of the roles of ABCG2 in the disposition of genistein” (Drug Metab Dispos, 2012).

Data set [1] in a line: Biliary excretion in wild-type FVB mouse treated with genistein measured after 2.5 hrs post intestinal perfusion by UPLC-MS/MS analysis. It counts as ADME, Bile. Particulars: in vivo, other. The gist of the method:
(§1)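 Gallbladder bile taken after 2.5 h of simultaneous small intestine/colon perfusion with 10 μM genistein (HBSS pH 7.4, 0.191 ml/min) in FVB or Bcrp1(−/−) mice (n = 4). Bile diluted 20-fold in HBSS, daidzein internal standard in acetonitrile added, dried and reconstituted. Genistein and conjugates quantified by UPLC-MS/MS.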

Data set [2] in a line: Biliary excretion in BCRP-/- mouse treated with genistein measured after 2.5 hrs post intestinal perfusion by UPLC-MS/MS analysis. It counts as ADME, Bile. The conditions noted are these: in vivo, other. The gist of the method:
as §1

Another data set has as its system Blood. As to the kind of experiment: Stability in Wistar rat blood at 3 uM up to 4 hrs by UPLC-MS/MS analysis. In kind it is ADME, tissue-based. Summed up: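 Genistein glucuronide mixture (G-7-G plus G-4′-G, 3 μM) with 3.8 μM genistein incubated in fresh rat whole blood, 37°C shaking water bath. Sampled at 0, 60, 120 and 240 min. Reaction stopped with acetonitrile containing daidzein internal standard. Genistein and conjugates quantified by UPLC-MS/MS using multiple reaction monitoring. n = 3.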

A short description of data set [3]: Stability in potassium phosphate buffer at pH 7.4 up to 4 hrs. It counts as physicochemical. The conditions noted are these: pH 7.4, 4 h. Summed up:
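Negative control run under the blood-incubation conditions but in 50 mM potassium phosphate buffer, pH 7.4, instead of blood. Genistein glucuronides (G-7-G plus G-4′-G, with aglycone) or sulfates (G-7-S plus G-4′-S, with aglycone) held at 37°C in a shaking water bath up to 4 h. Sampled at 0, 60, 120 and 240 min and read by UPLC-MS/MS.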

SMILES strings stand for the structures.

Turning to `O=C(O)[C@H]1O[C@@H](Oc2ccc(-c3coc4cc(O)cc(O)c4c3=O)cc2)[C@H](O)[C@@H](O)[C@@H]1O`, the Drug excretion entry in data set [1] and in data set [2] was “metabolite_detected” in each case. The Stability entry (in the data set on Blood; in data set [3]) was “Stable” in each case.
